# Data taken from ChEMBL document CHEMBL1143924, “Discovery of 2-amino-6-carboxamidobenzothiazoles as potent Lck inhibitors” (Bioorg Med Chem Lett, 2008).
# Legend:
# Format in all cases: functional, cell-based
# BaF3 [1] = experiment: Antiproliferative activity against Lck transformed mouse BaF3 cells after 48 hrs by luciferase assay; conditions: BaF3, 48 h
# Method in brief: (§1)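 BaF3 cells transformed with the named kinase, 25,000 cells per well, exposed to serial inhibitor dilutions or DMSO for 48 h. Luciferase expression, read by Bright-Glo luminescence, served as the measure of proliferation/survival.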
# Jurkat [2] = experiment: Inhibition of phorbol myristate acetate and ionomycin induced IL2 promoter activity in human Jurkat cells after 5 hrs
# Method in brief: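 Jurkat IL-2 promoter-luciferase cells, 50,000 per well, stimulated with PMA plus ionomycin, added as an equal volume of solution containing PMA at 40 ng/mL (concentration before mixing). IL-2 promoter activity read as luciferase signal by Bright-Glo.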
# Jurkat [3] = experiment: Inhibition of ant-CD3+CD28 antibodies induced IL2 promoter activity in human Jurkat cells after 5 hrs
# Method in brief: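 Wells coated with anti-mouse IgG in sodium bicarbonate buffer, then loaded with OKT3 (mouse anti-human CD3) and mouse anti-human CD28 antibodies, then washed. Jurkat cells carrying IL-2 promoter-driven luciferase, 100,000 per well, incubated 5 h on the bound antibodies. Luciferase read-out by Bright-Glo.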
# BaF3 [4] = experiment: Antiproliferative activity against InsR transformed mouse BaF3 cells; method in brief: as §1
# BaF3 [5] = experiment: Antiproliferative activity against Lyn transformed mouse BaF3 cells; method in brief: as §1
# BaF3 [6] = experiment: Antiproliferative activity against Src transformed mouse BaF3 cells; method in brief: as §1
# BaF3 [7] = experiment: Antiproliferative activity against Sky transformed mouse BaF3 cells; method in brief: as §1
# BaF3 [8] = experiment: Antiproliferative activity against JAK3 transformed mouse BaF3 cells; method in brief: as §1
# BaF3 [9] = experiment: Antiproliferative activity against KDR transformed mouse BaF3 cells; method in brief: as §1
# BaF3 [10] = experiment: Antiproliferative activity against Alk transformed mouse BaF3 cells; method in brief: as §1
# BaF3 [11] = experiment: Antiproliferative activity against FGFR3 transformed mouse BaF3 cells; method in brief: as §1
# BaF3 [12] = experiment: Antiproliferative activity against FLT3 transformed mouse BaF3 cells; method in brief: as §1
smiles,measurement,setting,value
CCNC(=O)Nc1nc2ccc(C(=O)Nc3cc(NC(=O)c4ccnc(C(C)(C)C)c4)ccc3C)cc2s1,IC50,BaF3 [1],0.009 µM
CCNC(=O)N(C)c1nc2ccc(C(=O)Nc3cc(NC(=O)c4cccc(C(F)(F)F)c4)ccc3C)cc2s1,IC50,BaF3 [1],> 10 µM
COCCOC(=O)Nc1nc2ccc(C(=O)Nc3cc(NC(=O)c4cccc(C(F)(F)F)c4)ccc3C)cc2s1,IC50,Jurkat [2],0.438 µM
same,IC50,Jurkat [3],0.012 µM
same,IC50,BaF3 [1],0.008 µM
Cc1ccc(NC(=O)c2cccc(C(F)(F)F)c2)cc1NC(=O)c1ccc2nc(NC(=O)Nc3cccnc3)sc2c1,IC50,BaF3 [1],0.125 µM
COC(=O)Nc1nc2ccc(C(=O)Nc3cc(NC(=O)c4cccc(C(F)(F)F)c4)ccc3C)cc2s1,IC50,Jurkat [2],0.851 µM
same,IC50,Jurkat [3],0.036 µM
same,IC50,BaF3 [1],0.03 µM
CCNC(=O)Nc1nc2ccc(C(=O)Nc3cc(NC(=O)c4cccc(C(F)(F)F)c4)ccc3C)cc2s1,IC50,Jurkat [2],0.373 µM
same,IC50,Jurkat [3],0.044 µM
same,IC50,BaF3 [1],0.016 µM
Cc1ccnc(Nc2nc3ccc(C(=O)Nc4cc(NC(=O)c5cccc(C(F)(F)F)c5)ccc4C)cc3s2)c1,IC50,BaF3 [1],0.016 µM
Cc1ccc(NC(=O)c2cccc(C(F)(F)F)c2)cc1NC(=O)c1ccc2nc(NCCN3CCN(C)CC3)sc2c1,IC50,BaF3 [1],0.058 µM
COc1ccc(OC(=O)Nc2nc3ccc(C(=O)Nc4cc(NC(=O)c5cccc(C(F)(F)F)c5)ccc4C)cc3s2)cc1,IC50,BaF3 [1],0.131 µM
CCNC(=O)Nc1nc2ccc(C(=O)Nc3cc(NC(=O)c4ccc(Cl)c(C(F)(F)F)c4)ccc3C)cc2s1,IC50,BaF3 [1],0.05 µM
CCNC(=O)Nc1nc2ccc(C(=O)Nc3cc(NC(=O)c4cc(N5CCN(C)CC5)cc(C(F)(F)F)c4)ccc3C)cc2s1,IC50,BaF3 [1],0.019 µM
Cc1ccc(C(=O)Nc2cccc(C(F)(F)F)c2)cc1NC(=O)c1ccc2nc(NC(=O)NC3CCCC3)sc2c1,IC50,BaF3 [1],0.139 µM
Cc1ccc(NC(=O)c2cccc(C(F)(F)F)c2)cc1NC(=O)c1ccc2nc(NC(=O)Nc3ccccc3)sc2c1,IC50,BaF3 [1],0.094 µM
CCNC(=O)Nc1nc2ccc(C(=O)Nc3cc(NC(=O)c4cccc(Cl)c4)ccc3C)cc2s1,IC50,BaF3 [1],0.104 µM
Cc1cc(Br)c(NC(=O)c2cccc(C(F)(F)F)c2)cc1NC(=O)c1ccc2nc(NCCN3CCOCC3)sc2c1,IC50,BaF3 [1],2.1 µM
Cc1ccc(NC(=O)c2cccc(C(F)(F)F)c2)cc1NC(=O)c1ccc2nc(N)sc2c1,IC50,BaF3 [1],0.17 µM
Cc1cc(Nc2nc3ccc(C(=O)Nc4cc(NC(=O)c5cccc(C(F)(F)F)c5)ccc4C)cc3s2)nc(C)n1,IC50,BaF3 [1],0.0006 µM
Cc1cc(C)nc(Nc2nc3ccc(C(=O)Nc4cc(NC(=O)c5cccc(C(F)(F)F)c5)ccc4C)cc3s2)n1,IC50,BaF3 [1],0.053 µM
CCNC(=O)Nc1nc2ccc(C(=O)Nc3cc(C(=O)Nc4cccc(C(F)(F)F)c4)ccc3C)cc2s1,IC50,BaF3 [1],0.118 µM
Cc1ccc(NC(=O)c2cccc(C(F)(F)F)c2)cc1NC(=O)c1ccc2nc(N(C)C(=O)OC(C)(C)C)sc2c1,IC50,BaF3 [1],0.955 µM
CCNC(=O)Nc1nc2ccc(C(=O)Nc3cc(NC(=O)c4cc(F)cc(C(F)(F)F)c4)ccc3C)cc2s1,IC50,BaF3 [1],0.007 µM
CCNC(=O)Nc1nc2ccc(C(=O)Nc3cc(NC(=O)c4ccc(C(C)(C)C)s4)ccc3C)cc2s1,IC50,BaF3 [1],0.012 µM
Cc1ccc(NC(=O)c2cccc(C(F)(F)F)c2)cc1NC(=O)c1ccc2nc(NCCCN(C)C)sc2c1,IC50,BaF3 [1],0.081 µM
Cc1cc(Nc2nc3ccc(C(=O)Nc4cc(NC(=O)c5cccc(C(F)(F)F)c5)ccc4C)cc3s2)no1,IC50,BaF3 [1],0.008 µM
CCNC(=O)Nc1nc2ccc(C(=O)Nc3cc(NC(=O)c4cc(-n5cnc(C)c5)cc(C(F)(F)F)c4)ccc3C)cc2s1,IC50,BaF3 [1],0.015 µM
Cc1ccc(NC(=O)c2cccc(C(F)(F)F)c2)cc1NC(=O)c1ccc2nc(NC(=O)Oc3ccccc3)sc2c1,IC50,BaF3 [1],0.112 µM
Cc1ccc(NC(=O)c2cccc(C(F)(F)F)c2)cc1NC(=O)c1ccc2nc(NC(=O)OC(C)(C)C)sc2c1,IC50,BaF3 [1],0.036 µM
CNC(=O)Nc1nc2ccc(C(=O)Nc3cc(NC(=O)c4cccc(C(F)(F)F)c4)ccc3C)cc2s1,IC50,BaF3 [4],1.28 µM
same,IC50,BaF3 [5],0.094 µM
same,IC50,BaF3 [6],0.301 µM
same,IC50,BaF3 [7],1.1 µM
same,IC50,BaF3 [8],5.01 µM
same,IC50,BaF3 [9],1.61 µM
same,IC50,BaF3 [10],1.63 µM
same,IC50,BaF3 [11],1.98 µM
same,IC50,BaF3 [12],3.14 µM
same,IC50,BaF3 [1],0.021 µM
CCNC(=O)Nc1nc2ccc(C(=O)Nc3cc(NC(=O)c4cccc(OC)c4)ccc3C)cc2s1,IC50,BaF3 [1],0.158 µM
CCNC(=O)Nc1nc2ccc(C(=O)Nc3cc(NC(=O)c4cccc(C)c4)ccc3C)cc2s1,IC50,BaF3 [1],0.112 µM
Cc1ccc(NC(=O)c2cccc(C(F)(F)F)c2)cc1NC(=O)c1ccc2nc(NC(=O)OC(C)C)sc2c1,IC50,BaF3 [4],13.5 µM
same,IC50,BaF3 [5],0.268 µM
same,IC50,BaF3 [6],0.517 µM
same,IC50,BaF3 [7],2.44 µM
same,IC50,BaF3 [8],> 10 µM
same,IC50,BaF3 [9],3.28 µM
same,IC50,BaF3 [10],6.11 µM
same,IC50,BaF3 [11],12.6 µM
same,IC50,BaF3 [12],> 10 µM
same,IC50,BaF3 [1],0.03 µM
Cc1ccc(NC(=O)c2cccc(C(F)(F)F)c2)cc1NC(=O)c1ccc2nc(NCCCN3CCOCC3)sc2c1,IC50,BaF3 [1],0.078 µM
Cc1ccc(NC(=O)c2cccc(C(F)(F)F)c2)cc1NC(=O)c1ccc2nc(NC(=O)NC3CCCC3)sc2c1,IC50,Jurkat [2],0.812 µM
same,IC50,Jurkat [3],0.062 µM
same,IC50,BaF3 [1],0.016 µM
Cc1ccc(NC(=O)c2cccc(C(F)(F)F)c2)cc1NC(=O)c1ccc2nc(Nc3cnccn3)sc2c1,IC50,BaF3 [1],0.004 µM
